Four molecules from ChEMBL document CHEMBL1124832, “Functionalized congener approach for the design of novel muscarinic agents. Synthesis and pharmacological evaluation of N-methyl-N-[4-(1-pyrrolidinyl)-2-butynyl] amides” (J Med Chem, 1990) can be followed below.

A value given as a limit tells only on which side of the number the result lay.

Experiment [1] concerns the target T1, Muscarinic acetylcholine receptor M4 (Rattus norvegicus) (UniProt P08485).
T1 sequence (whole entry): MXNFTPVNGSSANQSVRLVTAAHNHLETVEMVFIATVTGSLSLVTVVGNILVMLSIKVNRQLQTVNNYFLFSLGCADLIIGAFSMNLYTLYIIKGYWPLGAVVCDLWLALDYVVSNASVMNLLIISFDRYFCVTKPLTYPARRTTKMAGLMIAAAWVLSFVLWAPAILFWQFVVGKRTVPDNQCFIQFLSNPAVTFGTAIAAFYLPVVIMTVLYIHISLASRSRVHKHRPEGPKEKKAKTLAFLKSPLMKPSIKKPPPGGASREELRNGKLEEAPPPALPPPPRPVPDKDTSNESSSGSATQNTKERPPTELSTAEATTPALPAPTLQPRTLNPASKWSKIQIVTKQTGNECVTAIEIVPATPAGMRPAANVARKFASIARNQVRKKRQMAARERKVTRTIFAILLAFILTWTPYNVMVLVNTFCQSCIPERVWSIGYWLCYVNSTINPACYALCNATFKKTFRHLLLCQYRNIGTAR
Kind of experiment: Binding affinity at muscarinic acetylcholine receptor M4 from NG108-15 cell line in presence of [3H]-NMS. Type of experiment: cell-based. In short, it runs like this:
(§1)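 Crude membranes from confluent cells, lysed in 2 mM Tris-HCl (pH 7.1)/1 mM EDTA, homogenized, spun at 50000 g and stored at -70 °C. Membranes (150-300 µg protein) incubated 90 min at 37 °C with 0.5 nM [3H]NMS and 100 µM compound in DMEM-Hepes, then filtered on GF/B. Nonspecific binding taken with 1 µM atropine. Reported as percent displacement; two or three trials in triplicate.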

In another experiment the test system is SK-N-SH. As to the kind of experiment: Percent inhibition of stimulation of PI turnover of Oxotremorine M (100 uM) in SK-N-SH cells at 100 uM. Type of experiment: functional, Homo sapiens.
The target of experiment [2] is Muscarinic acetylcholine receptor M3 (Homo sapiens) (UniProt P20309). Kind of experiment: Percent increase in [3H]myo-inositol at muscarinic acetylcholine receptor M3 from SK-N-SH human neuroblastoma cells. Type of experiment: cell-based. Details: concentration or dose not given beside the values. In short, it runs like this:
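SK-N-SH cells grown in DMEM with 10% newborn calf serum and plated at 100000 cells/well. After 24 h they were labeled overnight with [3H]-myo-inositol (2 µCi/well). Cells were rinsed and preincubated 5 min at 37 °C in 10 mM LiCl DMEM-Hepes, then exposed to 100 µM final compound for 30 min at 37 °C. Reported as percent increase relative to oxotremorine M (100%); two or three trials in triplicate.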

Experiment [3] addresses T1, Muscarinic acetylcholine receptor M4 (Rattus norvegicus). Kind of experiment: Percent inhibition against muscarinic acetylcholine receptor M4 from NG108-15 cell line. Type of experiment: cell-based. Further details: concentration or dose not given beside the values. In short, it runs like this:
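NG108-15 cells grown to 90% confluence and preincubated 10 min at 37 °C in 1 mM IBMX in DMEM-Hepes. Compound (100 µM final) and PGE1 (5 µM final) were added for 15 min at 37 °C. cAMP was extracted in 0.1 N HCl for 30 min at room temperature, lyophilized and measured by radioimmunoassay. Reported as percent inhibition versus no-compound control; three trials in triplicate.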

In experiment [4] the target is Muscarinic acetylcholine receptor M3 (Homo sapiens) (UniProt P20309). As to the kind of experiment: Percent binding affinity at muscarinic acetylcholine receptor M3 from SK-N-SH human neuroblastoma cells in presence of [3H]NMS. In kind it is cell-based. In short, it runs like this: as §1
Chain of Muscarinic acetylcholine receptor M3 (Homo sapiens) (P20309 whole entry, looked up): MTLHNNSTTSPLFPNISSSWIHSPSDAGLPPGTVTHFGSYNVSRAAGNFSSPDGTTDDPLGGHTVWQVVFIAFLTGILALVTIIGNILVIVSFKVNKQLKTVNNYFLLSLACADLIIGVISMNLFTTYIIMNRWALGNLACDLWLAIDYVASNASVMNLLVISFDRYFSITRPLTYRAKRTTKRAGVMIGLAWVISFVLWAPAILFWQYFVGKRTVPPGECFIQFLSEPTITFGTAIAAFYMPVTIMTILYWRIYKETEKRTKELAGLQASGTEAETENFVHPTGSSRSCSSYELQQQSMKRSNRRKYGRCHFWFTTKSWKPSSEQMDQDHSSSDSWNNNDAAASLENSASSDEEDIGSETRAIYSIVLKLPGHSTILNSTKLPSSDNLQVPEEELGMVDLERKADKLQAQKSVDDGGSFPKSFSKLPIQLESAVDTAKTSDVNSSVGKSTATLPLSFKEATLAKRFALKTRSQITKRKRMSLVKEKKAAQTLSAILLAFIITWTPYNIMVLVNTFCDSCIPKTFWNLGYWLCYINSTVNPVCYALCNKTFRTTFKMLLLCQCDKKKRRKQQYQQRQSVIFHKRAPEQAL

On to `CN(CC#CCN1CCCC1)C(=O)CCCCN.O=C(O)C(F)(F)F.O=C(O)C(F)(F)F`, for which the Affinity in experiment [1] is 22.4%; in experiment [4] it was 34.4%. The Inhibition (commonly the percentage by which the read-out fell short of the control) with SK-N-SH worked out at 44%. Besides, the Activity in experiment [2] was less than 1%; in experiment [3], 15.8%.
The corresponding values for `CC(=O)NCCC(=O)N(C)CC#CCN1CCCC1.O=C(O)C(=O)O` are 67.7%, 67.4%, 43%, less than 1% and 10.2%.
The corresponding values for `CN(CC#CCN1CCCC1)C(=O)CCCCCN.O=C(O)C(F)(F)F.O=C(O)C(F)(F)F` are 37.9%, 55.9%, 47%, less than 1% and 14.3%.
The corresponding values for `CN(CC#CCN1CCCC1)C(=O)CCN.O=C(O)C(F)(F)F.O=C(O)C(F)(F)F` are 15.1%, 18.1%, 20%, less than 1% and 20.8%.
